The list is not random: actives were taken first. Their share in the collection is about 1.7%.
Rce1 inhib: yeast Ras-converting enzyme inhibition; Q03530; yeast membranes, quenched prenylated peptide cleavage fluorescence; calls only; 0.27% of 290,000 active; AID 2563;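 active means fall in fluorescence gain of 50% or more versus controls, with final raw signal at or below 3038400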;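 further: plate controls were neutral control wells for no effect and wells lacking membranes for full effect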
Target sequence (Q03530 whole entry, looked up): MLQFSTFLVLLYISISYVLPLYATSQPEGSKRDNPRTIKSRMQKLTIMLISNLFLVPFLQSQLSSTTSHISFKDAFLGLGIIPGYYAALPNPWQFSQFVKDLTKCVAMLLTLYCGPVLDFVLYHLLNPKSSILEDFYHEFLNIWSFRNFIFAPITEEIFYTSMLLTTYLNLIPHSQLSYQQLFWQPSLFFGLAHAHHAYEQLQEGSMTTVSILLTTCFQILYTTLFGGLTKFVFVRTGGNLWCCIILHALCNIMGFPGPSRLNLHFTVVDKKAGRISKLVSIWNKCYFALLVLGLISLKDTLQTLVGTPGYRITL
ARNT TACC3 PPI: disrupts binding between human ARNT and TACC3; Q9Y6A5; AlphaScreen His-ARNT PAS-B/GST-TACC3 binding, luminescence; TACC3 fragment carries E629A point mutation; inhibition, % at 9.99 µM; 0.66% of 390,000 active;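 active means mean inhibition of replicates at least 50% and at least half of replicates each reaching 50%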;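 further: 0% = complete ARNT plus TACC3 wells and 100% = ARNT alone without TACC3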
AI-2 QS mod: modulates the Vibrio harveyi AI-2 quorum sensing system | Vibrio harveyi JMH597 AI-2 luminescence/OD600 ratio, 9 h; stronger effect = lower value; strain lacks LuxN and CqsS sensors; 0 = neutral-control median | 0.4% of 300,000 active | activity change, % at 7.5 µM | AID 2094; in the data active means activity change below about -75%, passing the limit was not always enough;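 further: luminescence divided by OD600 gain over 9 h not by final OD600 alone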
CAL PDZ FP-1: blocks peptide binding to human CAL PDZ domain; AID 504414; 0.02% of 330,000 active; Q9HD26; purified CAL PDZ, TMR-peptide fluorescence polarization, 1 h; inhibition, % at 20 µM;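 active means highest replicate inhibition of at least 40%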;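 further: plate controls were DMSO neutral control wells for no effect and unlabeled competitor peptide control wells for full effect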
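System: tagged CAL PDZ domain. Schedule: 1 h room-temperature incubation prior to read. Signal: fluorescence polarization (mP). Measure: percent inhibition from loss of millipolarization.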
CAL PDZ FP-2: inhibitors of human CAL PDZ peptide binding | purified CAL PDZ, TMR-peptide fluorescence polarization, 1 h | 0.92% of 300,000 active | Q9HD26 | inhibition, % at 24.9 µM;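 active means mean inhibition of at least 30% with at least half of replicates also reaching 30%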;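 further: 0% = DMSO neutral control and 100% = excess unlabeled competitor peptide PRC23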
* marks the source's active call; other numbers are inactive results; i = inactive; . = no result given; + = active, no number.

SMILES | Rce1 inhib | ARNT TACC3 PPI | AI-2 QS mod | CAL PDZ FP-1 | CAL PDZ FP-2
CCOC(=O)c1sc(NC(=O)CSCc2c(C)noc2C)nc1C | . | -2 | . | -3 | -4
CC(C)(C)c1cc(OC(=O)c2ccncc2)ccc1O | . | 1 | . | . | -1
O=S(=O)(O)c1cc2oc(-c3ccccc3)nc2c2ccccc12 | + | . | 13 | 0 | -4
CCC(=O)Nc1ccc2c(c1)C(=O)N(C)C[C@@H](OC)[C@@H](C)CN(C(=O)CC1CC1)[C@@H](C)CO2 | . | -3 | . | . | .
COc1ccc(/C=N/NS(=O)(=O)c2ccc(C)cc2)cc1 | i | 27 | -83* | 1 | 11
CCc1cc(=O)oc2c3c(cc(OCC(=O)NCCCCCC(=O)O)c12)OC(C)(C)CC3 | + | -2 | -10 | -1 | -7
Cc1ccc(S(=O)(=O)Nc2ccc3c(c2)C(=O)N([C@@H](C)CO)C[C@H](C)[C@@H](CN(C)S(=O)(=O)c2ccccc2)OCCCC[C@@H](C)O3)cc1 | . | 9 | . | . | .
Cc1cc(C)c2c(c1)-c1cc(C)nn1C(c1ccc3c(c1)OCO3)N2 (centres undefined) | + | 2 | 23 | -2 | -2
N/C(=N/OC(=O)c1ccccc1Cl)c1ncc([N+](=O)[O-])s1 | i | -5 | -86* | 2 | -5
Cc1c(NC(=O)COc2ccccc2Cl)c(=O)n(-c2ccccc2)n1C | . | 2 | . | -1 | 41*
O=C(O)CCCNS(=O)(=O)c1ccc(F)cc1 | i | -5 | 13 | 1 | -3
CCOC(=O)N1CCC(Nc2c(Nc3ccc(F)cc3)c(=O)c2=O)CC1 | i | 5 | 13 | 0 | 59*
O=C(C1=NN[C@@H]2C(=O)N(c3ccccc3C(F)(F)F)C(=O)[C@H]12)c1cnccn1 | i | -2 | 7 | -1 | 123*
N#Cc1ccc(CSc2nnc(-c3ccncc3)o2)cc1 | i | 0 | 6 | 0 | 7
Cc1cc(C)n2nc(C(=O)NCc3ccccc3)nc2n1 | i | -4 | 14 | -1 | -4
CCN(C(=O)CN1C(=O)S/C(=C\c2ccccc2OC)C1=O)C1CCS(=O)(=O)C1 (centres undefined) | i | -2 | 9 | -4 | -2
CCOc1cccc(-c2nn(-c3ccccc3)cc2/C=C(/C#N)C(=O)NCCCn2ccnc2)c1 | + | -15 | 11 | -2 | -6
CC(C)CCNC(=O)C1(O)c2ccccc2NC(=O)N1c1ccc(Cl)cc1 (centres undefined) | i | -2 | 30 | -1 | -4
O=c1[nH]c(CSc2nnc(Nc3ccccc3)s2)nc2ccccc12 | i | -1 | 25 | -2 | -6
O=C(NC1CCCCC1)N[C@H]1CC[C@@H](CCNS(=O)(=O)c2ccc(F)cc2)O[C@H]1CO | . | 25 | . | . | .
CCOC(=O)C1=C(C)OC(N)=C(C#N)C1c1cc2c(cc1[N+](=O)[O-])OCO2 (centres undefined) | + | . | 23 | -1 | -1
CCC(=O)Nc1ccc(C(=O)OCc2ccc(Cl)c(Cl)c2)cc1 | i | -11 | 30 | 0 | -2
CCNC(=O)/C(C#N)=C/c1c(N2CCN(c3cccc(Cl)c3)CC2)nc2c(C)cccn2c1=O | i | 11 | 29 | -7 | -1
CC1=NN2C(=N)/C(=C\c3ccc(SCc4ccccc4)o3)C(=O)N=C2S1 | i | 6 | -2 | -1 | 55*
Cc1ccccc1C(=O)N/N=C/c1ccccn1 | i | 12 | 16 | -2 | -2
SMILES | Rce1 inhib | ARNT TACC3 PPI | AI-2 QS mod | CAL PDZ FP-1 | CAL PDZ FP-2
FC(F)(F)c1cnc(-c2cnc(-c3ccncc3)nc2)c(Cl)c1 | i | 0 | 10 | 0 | -2
O=C(COC(=O)c1ccc(Cl)nc1)Nc1ccc(N2CCCCC2)cc1 | . | 0 | . | . | 41*
CC1=NN(c2cc(Cl)c(S(=O)(=O)O)cc2Cl)C(=O)C1 | . | 30* | . | 0 | 1
Cc1cccc(N(Cc2cc(=O)[nH]c3ccccc23)C(=O)C(C)C)c1 | i | -2 | 44 | . | 35*
CC(NS(=O)(=O)c1ccc(Br)cc1)C(=O)NCc1ccc2c(c1)OCO2 (centres undefined) | i | -7 | 11 | 0 | 0
CCOc1ccccc1C(=O)N(CCC(=O)OC)c1ccccn1 | i | 12 | 29 | -4 | -3
O=C(CCS(=O)(=O)c1ccccc1)Nc1nc(-c2ccccn2)cs1 | i | 65* | 23 | -1 | 1
O=C(Nc1ccc2c(c1)CCC2)c1ncoc1-c1ccccc1F | i | . | 13 | -1 | 69*
COc1cc2c(cc1OC)C(C)=NC1(CCCCC1)C2 | + | 1 | 27 | 0 | .
O=C1CN2NC(=S)N(c3ccccc3)C2=CN1c1ccc(Cl)cc1 | i | -4 | 32 | -1 | 115*
Cc1nn(-c2ccccc2)c(C)c1C(=O)Nc1nnc(-c2ccco2)o1 | i | 49* | 34 | -2 | -1
COc1ccc(C(C(=O)NC2CCCCC2)N(C(=O)c2snc(C(N)=O)c2N)c2ccc(OC)cc2OC)cc1 (centres undefined) | + | . | 53 | -2 | -6
Cc1ccc(S(=O)(=O)Nc2cccc3cccnc23)cc1 | i | 50* | 25 | -1 | 42*
O=C(CC1c2ccccc2Oc2ccccc21)Nc1ccccc1F | i | -5 | 14 | 0 | 1
CCN(C(=O)c1cccc(NC(=O)c2ccccc2)c1)C1CCCCC1 | i | -1 | 29 | -1 | 57*
Cc1[nH]n(-c2ccccc2)c(=O)c1C(C[N+](=O)[O-])c1ccccc1Cl (centres undefined) | i | 33 | 24 | -1 | 0
O=S(=O)(NCCc1ccccc1)c1ccc(Br)s1 | i | -10 | -54 | -3 | -11
CCNc1nc(C(=O)O)nc(N2CCOCC2)n1 | i | 79* | 38 | -1 | -2
COC(=O)C(C)(C)ONC(=O)Nc1ccc(Br)cc1 | i | -4 | 29 | -2 | -4
CC(C)(C)c1ccc(CNc2ccc([N+](=O)[O-])cn2)cc1 | i | . | -83* | 0 | -2
CC1(C)OC(=O)N(c2ccccc2)C12C=Cc1c(ccc3ccccc13)O2 (centres undefined) | i | 4 | 7 | -1 | 1
O=C(Nc1nnc(-c2ccco2)o1)c1cccc(Cl)c1 | i | 11 | -134* | -2 | -2
CCSc1nnc(NC(=O)C2CC2c2ccccc2)s1 (centres undefined) | i | . | 27 | -2 | -1
CSc1ccc(-c2sc(Nc3ccccc3)n[n+]2-c2ccc(F)cc2)cc1 | i | 1 | 4 | 0 | -2
Cc1cn(CC(=O)NCc2ccccn2)c(=O)[nH]c1=O | . | -5 | . | 0 | +
CCCCC(=O)N1C/C=C\[C@H](c2ccc(OC)cc2)N(Cc2ccc(F)cc2)C(=O)[C@@H]1C | i | 8.3* | 15 | 1 | -1
Cc1ccc2c(c1)C(c1ccccc1)N(C(=O)c1ccccc1[N+](=O)[O-])CC(=O)N2 (centres undefined) | i | -2 | 23 | 0 | 71*
CC1CCC/C(=C\Nc2ccc3c(c2)OCO3)C1=O (centres undefined) | i | 1 | 50 | 0 | -3

Source: PubChem BioAssay (Broad Institute)
